Compound activity deposited in PubChem by several laboratories.
The list is not random: actives were taken first. Their share in the collection is about 1.1%.
PMI act hi M6P: activators of human phosphomannose isomerase at near-saturating mannose 6-phosphate | coupled PMI enzyme assay, resazurin fluorescence, 20 min; active compounds read high; 1 = untreated enzyme, 0 = substrate-free blank | activation factor at 20 µM | 190,000 tested, 0.34% active | AID 1216;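 active = activation factor of 2 or more at 20 µM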
Target sequence (P34949 whole entry, looked up): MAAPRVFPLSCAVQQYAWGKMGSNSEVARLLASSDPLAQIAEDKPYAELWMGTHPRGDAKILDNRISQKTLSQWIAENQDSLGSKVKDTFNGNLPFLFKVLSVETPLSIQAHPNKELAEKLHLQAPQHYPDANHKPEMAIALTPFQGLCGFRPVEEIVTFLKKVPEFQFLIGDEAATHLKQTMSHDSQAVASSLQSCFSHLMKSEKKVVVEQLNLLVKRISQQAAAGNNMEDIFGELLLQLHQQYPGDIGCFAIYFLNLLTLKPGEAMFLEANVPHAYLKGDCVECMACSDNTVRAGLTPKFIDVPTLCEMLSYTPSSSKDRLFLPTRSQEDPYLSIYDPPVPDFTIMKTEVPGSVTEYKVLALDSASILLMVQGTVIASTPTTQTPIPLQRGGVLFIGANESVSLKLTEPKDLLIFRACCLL
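Test system: human PMI in coupled enzyme assay; Input: PMI at 15 ng/mL final; Medium: HEPES buffer, pH 7.4; Schedule: 20 min incubation at room temperature; Technique: resorufin fluorescence at Ex 544/Em 590 nm; Compound: 20 µM single dose; Probe or stimulus: Near-saturating mannose-6-phosphate, 1.0 mM.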
Diaphorase inh: counter-screen for diaphorase-based assays: diaphorase inhibitors and chemical oxidizers | inhibition, % at 20 µM | AID 1217 | diaphorase resazurin-to-resorufin fluorescence, NADH, 16 min; bacterial (C. kluyveri) enzyme, not human | 190,000 tested, 0.69% active;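 active = primary screen inhibition at 20 µM above a set limit, cut at about 50% in these data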;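 note: plate controls were DMSO with full reaction for no effect and wells lacking NADH for full effect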
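Assay system: diaphorase enzyme from Clostridium kluyveri. Quantity: enzyme working solution with 0.14 U/mL diaphorase. Schedule: reaction incubation of 16 min at room temperature. Technique: resorufin fluorescence, excitation 544 nm, emission 590 nm. Controls: No-NADH positive control and DMSO neutral control.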
Redox H2O2 prof: compounds producing H2O2 with reducing agent – biochemical, NIH compound library profiling, artefact control for MLSCN library redox annotation, primary screen. DTT-dependent redox cycling H2O2, phenol red/HRP absorbance; 100% = 100 µM peroxide control, 0% = buffer. activation, % at 10 µM. 200,000 tested, 0.03% active;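 active = activation of at least 50% relative to the plate's high and low controls in the primary single-dose screen; inactive = activation below 50%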;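 note: compound incubated with DTT at 0.8 mM final as the reducing agent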
Diaphorase act: activates diaphorase or chemically reduces, flagging diaphorase assay artifacts. Diaphorase/resazurin coupled assay, resorufin fluorescence, 16 min; active compounds read high; 1 = vehicle wells, 0 = NADH-free wells. activation factor at 20 µM. 190,000 tested, 0.005% active. AID 1229;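 active = diaphorase activity raised at least twofold by the compound at 20 µM; inactive = activation factor below 2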
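Material: Purified diaphorase enzyme from Clostridium kluyveri | Buffer or medium: 50 mM HEPES pH 7.4 with 4.542 mM MgCl2, 0.005% Tween 20 | Times: 16 min enzyme reaction, ambient temperature | Signal: Red resorufin fluorescence at 544/590 nm excitation/emission | Measure: Increased resorufin signal from activators or reducing compounds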
G6PDH counter: L. mesenteroides G6PDH inhibition counter-screen. inhibition, % at 5 µM. Purified L. mesenteroides G6PDH, diaphorase/resazurin coupled fluorescence, 45 min. AID 1020. 200,000 tested, 0.12% active; in the data active = inhibition above about 50%
PMI act: phosphomannose isomerase (human) activation | P34949 | purified human PMI, coupled resazurin fluorescence, 20 min; active compounds read high; 1 = vehicle control, 0 substrate-free wells | activation factor at 20 µM | 190,000 tested, 0.005% active;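 active = activation factor of 2 or more at 20 µM, relative to plate controls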
Numbers without * were called inactive; . = no result shown.

SMILES	PMI act hi M6P	Diaphorase inh	Redox H2O2 prof	Diaphorase act	G6PDH counter	PMI act
C#CCNC(=O)C1=C[C@H](c2ccc(C(F)(F)F)cc2)C[C@H](OCc2ccc(CO)cc2)O1	0.7	39	-1	0.6	14	0.8
O=C(Nc1nc(-c2ccccn2)cs1)c1cc(Cl)ccc1[N+](=O)[O-]	0.9	22	-1	0.8	13	0.7
O=C(Nc1ncccn1)c1cc([N+](=O)[O-])cc([N+](=O)[O-])c1	1.2	1	0	1	-11	1.2
COCCNC(=S)Nc1ccc2nsnc2c1	1.1	53*	0	0.5	35	0.9
CCOc1ccc(CNc2ccc(N3CCCC3)cc2)cc1	0.2	75*	1	0.3	-20	0.1
COc1ccc(-c2c(=O)n(OCc3ccccn3)c3ccccc3[n+]2[O-])cc1OC	0.7	20	1	0.8	3	1.1
Oc1ccc(Br)cc1C=Nc1ccc2c3c(cccc13)CC2	0.3	67*	1	0.3	41	0.6
COc1cc2[nH]c(=S)nc(NC3CCCC3)c2cc1OC	2.5*	3	0	1	-1	1.8
CCOC(=O)C1(C)/C(=N/Nc2ccccc2Cl)C(=O)C(=O)N1c1ccccc1 (stereo unspecified)	2.1*	7	-2	0.9	13	1.6
C=CCc1cccc2cc(C(=O)O)c(=O)oc12	1	7	0	0.9	3	1
O=C(OC1CCCCC1)c1ccc2c(c1)C1C=CCC1C(C(=O)O)N2 (stereo unspecified)	1.8	47	2	0.5	-7	1.3
Cn1cccc1/C=N/n1c(-c2ccc(Cl)cc2Cl)n[nH]c1=S	0.8	72*	2	0.3	-12	0.8
COc1cc(/C=C2\SC(=S)N(CC(=O)Nc3ccc(O)cc3)C2=O)cc(OC)c1OC	1	8	-2	0.9	-4	1
Cc1c(CNC2CCCC2)c(C(=O)O)c(C)n1Cc1ccccc1	1.1	2	0	1	4	1
CCOC(=O)c1cc(C(=O)OCC)c(=O)[nH]c1C	1	-15	2	1.2	9	1.2
Cc1ccnc(SCCn2c(N3CC(C)CC(C)C3)nc3c2c(=O)n(C)c(=O)n3C)n1 (stereo unspecified)	1	51*	-1	0.5	7	1
Cc1cccc2[nH]c(CN(C)Cc3nc(CC4CC4)no3)nc12	1	7	1	0.9	15	0.9
Oc1ccc(Cn2ccnc2)c2cccnc12	0.9	54*	0	0.5	40	0.7
O=C1CCCC/C1=N\Nc1ccc(OCc2ccccc2)cc1	2.5*	4	0	1	-3	1.7
CCNc1nc(NCC)n2c(SC(C(=O)Nc3cc(C)ccc3OC)c3ccccc3)nnc2n1 (stereo unspecified)	0.8	14	0	0.9	13	0.8
COCCCNC(=S)NCCNc1nc2c(C)c(C)ccc2cc1C#N	2.8*	3	0	1	14	1.7
CC(/C=C/c1ccco1)=N/NC(=O)CNc1ccccc1C	1	10	0	0.9	1	1.1
CCN(CC1COc2ccccc2O1)C(=S)NC1CC2CCC1C2 (stereo unspecified)	0.9	19	0	0.8	-3	0.9
CC(C)(C)N1C(=O)Cc2c1nc(N)c1c(N)nc(N3CCCCC3CO)c(C#N)c21 (stereo unspecified)	0.3	56*	2	0.4	46	0.2
N#C/C(C(N)=O)=c1/ccc2c(c1)N1C3=C(CCCC3)CC3CCCCC31N=2 (stereo unspecified)	0.7	91*	4	0.1	11	0.7
SMILES	PMI act hi M6P	Diaphorase inh	Redox H2O2 prof	Diaphorase act	G6PDH counter	PMI act
Cc1ccc(-c2[nH]c(=S)[nH]c(=O)c2C#N)cc1	1.1	78*	0	0.2	10	1.1
Cc1nc2ccc(Cl)cc2nc(C)/c1=N\O	0.7	58*	2	0.4	33	1
COc1ccc2c(c1)C(=O)N(c1ccccc1C)C(=O)C2(C)C	1	0	0	1	12	1.1
COc1ccc(C(=O)c2ccc(CC(=O)O)s2)cc1	2.4*	7	-1	0.9	3	1.6
CCn1c(-c2ccc(C)cc2)n[nH]c1=S	1.1	10	0	0.9	8	1
O=[N+]([O-])c1cccc(N/N=C/c2cccc(O)c2O)c1	0.6	52*	-1	0.5	25	0.7
CCOC(=O)c1c(C)sc2c1N(C(=O)CN1CCOCC1)c1cc(Cl)ccc1S2	1	57*	0	0.4	-4	0.9
C#CCNC(=O)C1=C[C@@H](c2ccccc2)C[C@@H](OCc2ccc(CO)cc2)O1	0.7	56*	-1	0.4	8	0.9
Cc1cc(C)c2cc(C#N)c(NCCNC(=S)NCCCN3CCOCC3)nc2c1	1.1	0	-1	1	0	1
COc1ccc(NC2=Nc3cccc4cccc2c34)cc1	0.9	9	1	0.9	-18	0.8
Cn1cc([C@@H]2C[C@H]3CN(Cc4cccc(Cl)c4)C(=O)[C@]34CCCN24)c2ccccc21	0.7	27	-1	0.7	23	0.8
CC(=O)/C(=N/Nc1ccccc1C)N1CCOCC1	2.4*	16	-6	0.8	-4	1.5
COc1ccccc1-n1c(=O)c2c3c(sc2n2c(=S)[nH]nc12)CCC3	1	35	0	0.7	2	1
Cc1nc(-c2c(C(F)(F)F)noc2-c2ccc(O)cc2O)cs1	0.9	13	2	0.9	2	0.9
Nc1n[nH]c(=S)n1/N=C1/C(=O)Nc2ccccc21	0.2	79*	0	0.2	-3	0.1
CC(=O)c1c(N2CCN(Cc3ccccc3)CC2)nc(=S)n(-c2ccccc2)c1C	2.1*	20	-1	0.8	-7	1.6
CCN(Cc1ccccc1)c1ccc(/C=N/NS(=O)(=O)c2cccc([N+](=O)[O-])c2)cc1	2*	20	0	0.8	0	1.5
Cn1c(=O)c2c(nc(CN3CCc4ccccc4C3)n2CCc2ccccc2)n(C)c1=O	.	.	4	.	.	.
Cc1c(-n2c(=S)[nH]c3ccccc3c2=O)c(=O)n(-c2ccccc2)n1C	1.1	10	0	0.9	-5	1
CCCCCc1ccc(C(=O)CCCC)c(=S)[nH]1	1	57*	0	0.4	4	1
